# Assay results collected from several papers.
# Target: SNF-related serine/threonine-protein kinase (SNRK, Homo sapiens, UniProt Q9NRH2)
# Sequence (Q9NRH2 1-765, as in one of the studies): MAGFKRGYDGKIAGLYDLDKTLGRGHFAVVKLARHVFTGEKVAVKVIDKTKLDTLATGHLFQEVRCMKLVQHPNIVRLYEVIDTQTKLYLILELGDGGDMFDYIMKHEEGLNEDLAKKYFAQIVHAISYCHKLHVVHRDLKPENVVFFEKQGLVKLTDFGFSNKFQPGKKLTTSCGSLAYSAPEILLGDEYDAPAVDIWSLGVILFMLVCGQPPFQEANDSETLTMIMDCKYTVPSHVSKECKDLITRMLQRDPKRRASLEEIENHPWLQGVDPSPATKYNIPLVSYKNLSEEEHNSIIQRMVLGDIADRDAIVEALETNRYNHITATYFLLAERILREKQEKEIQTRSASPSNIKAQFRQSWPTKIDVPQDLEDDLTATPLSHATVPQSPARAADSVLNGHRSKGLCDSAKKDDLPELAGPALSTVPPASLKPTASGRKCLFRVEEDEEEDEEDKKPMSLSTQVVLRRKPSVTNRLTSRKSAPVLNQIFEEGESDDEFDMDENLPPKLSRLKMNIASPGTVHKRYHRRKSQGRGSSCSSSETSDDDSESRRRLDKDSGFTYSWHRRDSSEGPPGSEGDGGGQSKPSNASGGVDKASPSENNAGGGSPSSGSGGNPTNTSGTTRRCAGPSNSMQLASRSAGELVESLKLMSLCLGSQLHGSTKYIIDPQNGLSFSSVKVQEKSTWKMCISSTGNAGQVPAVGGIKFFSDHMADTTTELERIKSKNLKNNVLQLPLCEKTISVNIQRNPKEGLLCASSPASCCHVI
Structure (SMILES),assay,setting,remaining binding [%]
O=C(Nc1cccnn1)N1CCC(=Cc2cccc(Oc3ccc(C(F)(F)F)cn3)c2)CC1,"cell-free assay, competition with immobilised ligand",1 µM,100
CCN1CCN(Cc2ccc(C(=O)Nc3ccc(C)c(Oc4ccc5c(c4)CC(=O)N5)c3)cc2C(F)(F)F)CC1,"binding, competition with immobilised ligand",1 µM,98
CNC(=O)[C@@H]1CC[C@@H](n2c(-c3ccc4cnccc4c3)nc3ccc(C(=O)NCc4cccc(C(N)=O)c4)cc32)C1,"binding, competition with immobilised ligand",1 µM,100
C=CC(=O)N1CCC(C(=O)NCC(=O)N2CCN(c3nc(-c4cnc(N)nc4C(F)F)nc(N4CCOCC4)n3)CC2)CC1,"binding, competition with immobilised ligand",1 µM,99
c1cnn2ncc(-c3ccnc(N4CCC45COC5)n3)c2c1,binding,1 µM,67
O=c1nc(-c2ccccn2)sc2ccccc12,"binding, competition with immobilised ligand",1 µM,100
Cc1cnn2ncc(-c3ccnc(N(C)C)n3)c2c1,binding,1 µM,79
COc1ccc2c(c1)O[C@H](c1ccc(OC)c(OC)c1)C[C@@H]2NC(=O)C1(c2ccc3c(c2)OC(F)(F)O3)CC1,"cell-free assay, competition with immobilised ligand",1 µM,92
O=C(NCCCN1CCOCC1)c1ccc(Nc2nccc(-c3cc4ccccc4s3)n2)cc1,"binding, competition with immobilised ligand",1 µM,99
N[C@H]1CCN(c2nccc(-c3cnn4ncccc34)n2)C1,binding,1 µM,100
O=C(NCC1CCOCC1)c1n[nH]cc1NC(=O)c1c(F)cccc1F,"binding, competition with immobilised ligand",1 µM,84
CN(C)c1ncc(F)c(-c2cnn3ncccc23)n1,binding,1 µM,100
O=C(c1ccc(Nc2ncc(Cl)c(-c3ccc(Cl)s3)n2)cc1)N1CCC(N2CCCC2)CC1,"binding, competition with immobilised ligand",1 µM,87
COc1cc(-c2cn(C3CCc4c(F)cccc4N(CC(F)(F)F)C3=O)nn2)ccc1-n1cnc(C)c1 (stereo not shown),"cell-free assay, competition with immobilised ligand",1 µM,100
FC(F)(F)Oc1cccc(-c2cnc3ccc(-c4ccncc4)nn23)c1,"binding, competition with immobilised ligand",5 µM,71
CC(=O)N1CCC(c2ccc(C(=O)NC(=N)N)cc2C(F)(F)F)CC1,"cell-free assay, competition with immobilised ligand",1 µM,100
Cc1cnc(Nc2ccc(C(=O)N3CCC(N4CCCC4)CC3)cc2)nc1-c1cc2ccccc2s1,"binding, competition with immobilised ligand",1 µM,100
CN(CCCC(F)(F)F)c1nccc(-c2cnn3ncccc23)n1,binding,1 µM,100
CN(c1ccnc(CNc2nc(Nc3ccc4c(c3)CC(=O)N4)ncc2C(F)(F)F)n1)S(C)(=O)=O,"cell-free assay, competition with immobilised ligand",1 µM,85
C[C@@H]1CCN(c2nccc(-c3cnn4ncccc34)n2)C1,binding,1 µM,92
CS(=O)(=O)NCC[C@H](NC(=O)c1cncc2c1cnn2-c1ccc(F)cc1)c1ccnc(S(C)(=O)=O)c1,"cell-free assay, competition with immobilised ligand",1 µM,100
COc1cnc(Nc2cccc(S(N)(=O)=O)c2)nc1N1CCN(c2ccccc2)C(=O)C1,"binding, competition with immobilised ligand",1 µM,85
